Shown are actives, neighbours in structure and some others; about 4.3% of the full set was active somewhere.
TAAR1 ag: human TAAR1 agonism. AID 624467. CHO RD-HGA16 TAAR1, Fluo-8 calcium fluorescence; vehicle wells 0%, saturating PEA agonist 100%. hit rate 0.99% among 360,000. activation, % at 3 µM. Q96RJ0;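 active = activation above the mean activation of all test compounds in the run plus 3 SD, cut at about 38% in these data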
Target sequence (Q96RJ0 whole entry, looked up): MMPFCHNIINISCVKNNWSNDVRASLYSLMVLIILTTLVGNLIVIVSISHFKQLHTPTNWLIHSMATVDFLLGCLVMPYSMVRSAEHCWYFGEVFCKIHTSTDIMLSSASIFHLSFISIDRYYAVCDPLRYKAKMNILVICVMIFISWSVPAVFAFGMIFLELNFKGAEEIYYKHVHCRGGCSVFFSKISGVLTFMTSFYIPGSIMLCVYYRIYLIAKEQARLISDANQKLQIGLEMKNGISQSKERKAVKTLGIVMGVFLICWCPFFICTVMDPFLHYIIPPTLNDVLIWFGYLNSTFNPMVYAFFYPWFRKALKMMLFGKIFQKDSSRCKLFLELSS
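System: CHO RD-HGA16 cells carrying human TAAR1 plus Gα16; Incubation: 17-24 h seeding, 75 min 37 °C dye, 30 min RT; Measured by: Fluo-8 fluorescence, 5 s baseline then 140 s kinetic read; Control set: DMSO and PEA EC100; Replication: single well for each compound.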
TAAR1 antagonist: human TAAR1 antagonism. Q96RJ0. CHO RD-HGA16 TAAR1, Fluo-8 calcium fluorescence, antagonist. inhibition, % at 3 µM. hit rate 1.5% among 360,000;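 active = inhibition above a per-plate cutoff, the mean inhibition of test compounds on that plate plus 3 SD, cut at about 49% in these data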;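 also: 0% = DMSO plus EC80 beta-PEA response and 100% = DMSO alone without agonist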
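Material: CHO RD-HGA16 cells bearing hTAAR1; compound dosing: one-point dosing, 3 µM nominal final; schedule: dye loading 75 min at 37 °C, then 30 min room temperature; measured by: calcium fluorescence with Fluo-8; control set: vehicle and agonist controls; replication: n of 1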
CHO parental Ca: counter-screen for OX1R antagonists: effect in parental CHO cells; parental CHO-K1, ATP-induced calcium, Fluo-8 fluorescence; inhibition, % at 5.6 µM; hit rate 0.63% among 330,000; AID 463079;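 active = inhibition above that plate's mean sample inhibition plus 3 SD, cut at about 26% in these data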;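 also: 0% = ATP-challenged DMSO wells and 100% = DMSO wells without ATP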
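Material – parental CHO cells · Reagent – ATP stimulus · Compound – single nominal dose of 5.6 µM per compound · Detection – Fluo-8 fluorescence · Read-out basis – percent inhibition of calcium signal · Controls – ATP-challenged DMSO wells low, unchallenged DMSO wells high · Repeats – no replicates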
OX1R antag-1: blocks the human orexin 1 receptor. O43613. CHO/OX1R cells, Fluo-8 calcium fluorescence, orexin A. AID 434989. hit rate 0.43% among 330,000. inhibition, % at 5 µM;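 active = inhibition above its plate's threshold, mean inhibition of all tested compounds on the plate plus 3 SD, cut at about 37% in these data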;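 also: 0% = orexin A challenge wells and 100% = SB-334867-A antagonist wells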
GalR3 antag: human GalR3 antagonism. inhibition, % at 3 µM. O60755. HEK293 GalR3-CNG cAMP membrane potential fluorescence; galR3 body fused to GalR1 C-terminus. hit rate 0.44% among 360,000;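 active = inhibition above the screen-wide average plus 3 SD, cut at about 13% in these data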;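 also: forskolin and galanin both at EC90 stimulate the cells; cAMP rise reported by CNG channel membrane potential dye signal; 0% = forskolin plus galanin with DMSO and 100% = forskolin alone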
OX1R antag-2: blocks the human orexin 1 receptor; O43613; OX1R-expressing cells, FRET antagonist read-out; inhibition, % at 6.6 µM; hit rate 1.8% among 330,000; AID 485270; in the data active = inhibition mostly above about 38%, no sharp cut-off; inactive = mostly below about 40%;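 also: 0% = agonist challenge alone and 100% = reference antagonist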
TAAR1 ag confirm: human TAAR1 agonism, confirmed | shares compounds with TAAR1 ag | CHO RD-HGA16 TAAR1, Fluo-8 calcium fluorescence; scaled: DMSO 0%, maximal phenethylamine 100% | activation, % at 3 µM | hit rate 82% among 2,400 | AID 651783;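 active = activation above a cutoff set at the run's mean compound activation plus 3 SD, cut at about 39% in these data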
Ga16 nonsel ag: nonselective agonist in parental cells, TAAR1 agonist counter-screen; AID 651787; CHO-Ga16 parental, Fluo-8 calcium fluorescence; normalized to maximal ATP response, DMSO zero; hit rate 50% among 2,400; shares compounds with TAAR1 ag; activation, % at 3 µM;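 active = activation above the run cutoff, the mean activation over all tested wells plus 3 SD, cut at about 12% in these data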;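 also: 0% = DMSO wells and 100% = maximal ATP response on the peak over basal ratio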
TAAR1 desens: counter-screen for human TAAR1 agonists: agonists that desensitize TAAR1; hit rate 46% among 2,400; AID 651951; shares compounds with TAAR1 ag; inhibition, % at 3 µM; CHO RD-HGA16 hTAAR1, Fluo-8 calcium, beta-PEA response inhibition;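 active = inhibition above the run cutoff, the mean inhibition of all test compounds plus 3 SD, cut at about 49% in these data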;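 also: beta-PEA stimulus applied at its EC80; loss of beta-PEA calcium signal after compound pretreatment read as receptor desensitization; 0% = DMSO with beta-PEA at EC80 and 100% = DMSO alone without agonist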
Ga16 antag count: nonselective Ga16 antagonism, counter-screen; inhibition, % at 3 µM; AID 651952; shares compounds with TAAR1 ag; CHO-Ga16 ATP-induced calcium, Fluo-8 fluorescence; hit rate 39% among 2,400;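 active = inhibition above the plate's mean compound inhibition plus 3 SD, computed per plate, cut at about 22% in these data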;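 also: 0% = EC80 ATP with DMSO and 100% = DMSO wells without ATP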
Numbers without * were called inactive; / = no result shown.

SMILES	TAAR1 ag	TAAR1 antagonist	CHO parental Ca	OX1R antag-1	GalR3 antag	OX1R antag-2	TAAR1 ag confirm	Ga16 nonsel ag	TAAR1 desens	Ga16 antag count
O=C(NCCCCc1ccccc1)c1cccc(NC(=O)C2CCC2)c1	5	13	/	/	-6	/	/	/	/	/
CC(Oc1ccc(Cl)cc1)C(=O)Nc1ccc(S(=O)(=O)N2CCOCC2)cc1 (configuration not stated)	110*	48	15	20	-10	-3	114*	72*	75*	42*
CCN(CC)c1ccc(C=C2SC(=S)NC2=O)cc1	120*	105*	/	/	-4	/	97*	104*	101*	98*
O=c1c2ccccc2sc2ccc(NCCCN3CCOCC3)cc12	10	4	9	-9	-4	16	/	/	/	/
O=C(COC(=O)c1cc(Br)ccc1O)Nc1ccc2c(c1)OCO2	75*	70*	-9	-10	-9	6	44*	36*	48	40*
COc1ccc(NC2CCCN(C(=O)C3=NNC(=O)CC3)C2)cc1 (configuration not stated)	0	-13	/	/	-7	/	/	/	/	/
O=C(CN1CCN(S(=O)(=O)c2cccs2)CC1)N1CCCCC1	3	-20	/	/	-4	/	/	/	/	/
O=C(CSc1ccccc1)N/N=C/c1ccccc1O	16	0	-7	-12	0	16	/	/	/	/
O=C(Nc1cccnc1)Nc1cccc(F)c1	52*	31	-5	-3	-12	18	78*	11	54*	12
CCOC(=O)c1c(C)[nH]c(C(=O)CN2C(=O)NC(C)(c3ccc(C)cc3)C2=O)c1C (configuration not stated)	97*	9	-28	-19	-2	-6	102*	50*	58*	33*
O=C(NC1CCCCC1)c1cccc2c1C(=O)c1ccc(N3CCC(Cc4ccccc4)CC3)cc1S2(=O)=O	52*	61*	15	34	0	9	30	29*	33	38*
COc1cccc(CN2CCC2(C)C(=O)NCCc2ccccn2)c1OC (configuration not stated)	1	-33	/	/	-6	/	/	/	/	/
C[C@@H]1OC(C2CCCCC2)N(C)[C@H]2C[C@H]3c4[nH]c5cccc(-c6ccccc6)c5c4CCN3C(=O)[C@@H]12 (some centres not stated)	6	6	/	/	-7	/	/	/	/	/
Cc1ccnc(NC(=O)Nc2ccc3c(c2)OCO3)c1	47*	4	-10	-7	-5	7	87*	0	66*	4
Cc1nnsc1NC(=O)OCc1ccc(C(F)(F)F)cc1	2	5	-18	-8	0	9	/	/	/	/
Cc1cccc(C)c1NC(=O)CNC(=O)CNC(=O)c1ccc2ccccc2c1	1	-8	/	/	-5	/	/	/	/	/
COc1ccc(NC(=O)C2CCCN2S(=O)(=O)c2ccc(C)cc2)cc1 (configuration not stated)	1	0	-8	2	-4	27	/	/	/	/
CCOC(=O)c1c(C)[nH]c(C(=O)CN2C(=O)NC(CC)(c3ccccc3)C2=O)c1C (configuration not stated)	53*	20	-27	-25	0	-5	34	12*	20	10

Bioassay records (PubChem BioAssay)
